This note sets out measurements from ChEMBL document CHEMBL1154490, “Novel linear triaryl guanidines, N-substituted guanidines and potential prodrugs as antiprotozoal agents” (Eur J Med Chem, 2008).

Activity calls are given as the source filed them. No cut-off for these calls is given here. Where only a bound is given, the exact number is not on record here.

For assay [1], the system named is Trypanosoma brucei rhodesiense. As to the kind of experiment: Antiprotozoal activity against Trypanosoma brucei rhodesiense STIB900 bloodstream form after 72 hrs by alamar blue assay. In kind it is functional, organism-based. In general terms: Alamar Blue is a resazurin reagent that responds to reducing activity.
The subject of assay [2] is Trypanosoma brucei rhodesiense. As to the kind of experiment: Antitrypanosomal activity against Trypanosoma brucei rhodesiense STIB900 infected in mouse assessed as parasite-free survival at 25 mg/kg, ip administered on day 3 to 6 after infection measured on day 60. In kind it is functional, organism-based. On the set-up: dose 25 mg/kg.
The test system of assay [3] is Trypanosoma brucei rhodesiense. As to the kind of experiment: Antitrypanosomal activity against Trypanosoma brucei rhodesiense STIB900 infected in mouse assessed as average survival days at 25 mg/kg, ip administered on day 3 to 6 after infection. In kind it is functional. To be noted: route intraperitoneal.
The subject of another assay is L6. Description: Cytotoxicity against rat L6 cells after 72 hrs by alamar blue assay. In kind it is cell-based. To be noted: L6, 72 h. The method in brief:
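Cultured L6 rat myoblasts exposed to compound; viability read by the same Alamar Blue procedure used for the STIB900 trypanosome assay; duplicate determinations.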

The next assay deals with Plasmodium falciparum. Description: Antiprotozoal activity against chloroquine and pyrimethamine-resistant Plasmodium falciparum K1 after 72 hrs by [3H]hypoxanthine uptake. It counts as functional, organism-based.
A short description of assay [4]: Binding affinity to poly(dA-dT)2 DNA assessed as change in thermal melting temperature administered at compound to DNA ratio of 0.3 by thermistor analysis. Put shortly: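 Thermal melting of poly(dA-dT)2 in CAC 10 buffer (cacodylic acid 10 mM, EDTA 1 mM, NaCl 100 mM, pH 7.0), 1 cm quartz cuvettes, temperature raised 0.5 C/min. DNA quantified by A260. Compound:DNA 0.3 mol/mol, compound-free DNA as control. ΔTm reproducible within 0.5 C.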

The subject of assay [5] is Trypanosoma brucei rhodesiense. As to the kind of experiment: Antitrypanosomal activity against Trypanosoma brucei rhodesiense STIB900 infected in mouse assessed as average survival days at 20 mg/kg, ip administered on day 3 to 6 after infection. In kind it is functional. To be noted: route intraperitoneal.
Assay [6] relates to Trypanosoma brucei rhodesiense. Description: Antitrypanosomal activity against Trypanosoma brucei rhodesiense STIB900 infected in mouse assessed as parasite-free survival at 20 mg/kg, ip administered on day 3 to 6 after infection measured on day 60. In kind it is functional, organism-based. Details: dose 20 mg/kg. The method in brief:
(§1)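 STIB900 acute mouse infection model with four infected mice per group. Parent compounds were given intraperitoneally and prodrugs orally, once daily for 4 days. Read-outs were the number of mice alive and parasite-free at day 60, and average days of survival.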

In assay [7] the test system is Trypanosoma brucei rhodesiense. Description: Antitrypanosomal activity against Trypanosoma brucei rhodesiense STIB900 infected in mouse assessed as parasite-free survival at 25 mg/kg, po administered on day 3 to 6 after infection measured on day 60. It counts as functional, organism-based. On the set-up: dose 25 mg/kg. Put shortly: as §1
In assay [8] the test system is Trypanosoma brucei rhodesiense. As to the kind of experiment: Antitrypanosomal activity against Trypanosoma brucei rhodesiense STIB900 infected in mouse assessed as average survival days at 25 mg/kg, po administered on day 3 to 6 after infection. It counts as functional.

A word on the IC50: it is the concentration needed to halve the response being measured. A lower IC50 goes with inhibition by little substance. For the molecule `CCOC(=O)/N=C(\NC)Nc1ccc(-c2ccc(-c3ccc(N/C(=N/C(=O)OCC)NC)cn3)cc2)nc1`, the values for the IC50 (in assay [1]; with L6; in the assay with Plasmodium falciparum) were 17.8 µM, above 169 µM and 0.0026 µM, respectively. Besides, the result in assay [2] was inactive. In addition, the Activity in assay [3] worked out at 7.75 days.
By ΔTm is commonly meant the change in melting temperature against a reference sample. On to `CNC(=N)Nc1ccc(-c2ccc(-c3ccc(NC(=N)NC)cc3)cc2)cc1`, for which the half-inhibitory concentration (IC50) was determined as 0.018 µM in assay [1], 65.1 µM in the assay on L6 and 0.007 µM with Plasmodium falciparum. Moreover, the ΔTm in assay [4] stood at 13 °C. Also, the Activity in assay [5] is above 56 days. Also, the outcome in assay [6] was inactive.
As to `CC(C)NC(=N)Nc1ccc(-c2ccc(-c3ccc(NC(=N)NC(C)C)cn3)cc2)nc1`, the IC50 in assay [1] was 11.9 µM; in the assay on L6, 89.7 µM; in the assay on Plasmodium falciparum, 0.393 µM. Besides, the ΔTm in assay [4] stood at 8.1 °C.
As to `CCOC(=O)/N=C(/Nc1ccc(-c2ccc(-c3ccc(N/C(=N/C(=O)OCC)NC(C)C)cc3)cc2)cc1)NC(C)C`, the IC50 in assay [1] was found to be 14.2 µM; in the assay with L6 it was 5.3 µM; in the assay with Plasmodium falciparum it was 0.0045 µM.
With `N=C(N)Nc1ccc(-c2ccc(-c3ccc(NC(=N)N)cn3)cc2)nc1`, the IC50 in assay [1] was found to be 0.169 µM; with L6, 152 µM; with Plasmodium falciparum it was 0.151 µM. Also, the ΔTm in assay [4] stood at 9.2 °C. Further, the Activity in assay [5] is 8.5 days. The result in assay [6] was inactive.
Consider `CCOC(=O)/N=C(\NC)Nc1ccc(-c2ccc(-c3ccc(N/C(=N/C(=O)OCC)NC)cc3)cc2)cc1`, for which the results for the IC50 (in [1]; in the assay with L6; in the assay with Plasmodium falciparum) were 7.5 µM, 5.7 µM and 0.0089 µM, respectively. In addition, in assay [7], the outcome was inactive. Moreover, in assay [8], the Activity is 20.25 days.
With `N=C(N)c1ccc(-c2ccc(-c3ccc(C(=N)N)cc3)cc2)cc1`, in [4], the ΔTm came to 18.2 °C. Moreover, in assay [5], the Activity turned out to be 29 days. Moreover, the outcome in [6] was inactive. The same molecule displayed an IC50 in the assay with Plasmodium falciparum of 0.001 µM.
Turning to `CNC(=N)Nc1ccc(-c2ccc(-c3ccc(NC(=N)NC)cn3)cc2)nc1`, the results for the IC50 (in assay [1]; with L6; in the assay on Plasmodium falciparum) were 0.134 µM, above 161 µM and 0.054 µM, respectively. Moreover, the ΔTm in assay [4] came out at 10.2 °C. Also, in [5], the Activity was above 47 days. Also, the result in assay [6] was inactive.
Take `CCOC(=O)/N=C(\N)Nc1ccc(-c2ccc(-c3ccc(N/C(N)=N/C(=O)OCC)cc3)cc2)cc1`: the IC50 is 142 µM in assay [1], above 181 µM in the assay on L6 and 0.0017 µM with Plasmodium falciparum. In addition, the outcome in [7] was inactive. Further, the Activity in assay [8] came out at 20.25 days.
For the molecule `CCOC(=O)/N=C(/Nc1ccc(-c2ccc(-c3ccc(N/C(=N/C(=O)OCC)NC(C)C)cn3)cc2)nc1)NC(C)C`, the IC50 was 8.2 µM in assay [1], above 135 µM in the assay on L6 and 0.0029 µM with Plasmodium falciparum.
For `CC(C)NC(=N)Nc1ccc(-c2ccc(-c3ccc(NC(=N)NC(C)C)cc3)cc2)cc1`, the IC50 was 0.53 µM in [1], 21.9 µM with L6 and 0.014 µM in the assay on Plasmodium falciparum. In addition, in assay [4], the ΔTm is 9.3 °C.
Regarding `N=C(N)Nc1ccc(-c2ccc(-c3ccc(NC(=N)N)cc3)cc2)cc1`, the IC50 in assay [1] was determined as 0.018 µM; in the assay on L6, 25.4 µM; in the assay on Plasmodium falciparum it was 0.027 µM. The ΔTm in assay [4] was found to be 14.2 °C. The Activity in [5] is above 54.5 days. The outcome in [6] was inactive.
Consider `CCOC(=O)/N=C(\N)Nc1ccc(-c2ccc(-c3ccc(N/C(N)=N/C(=O)OCC)cn3)cc2)nc1`, for which the IC50 in assay [1] was 61 µM; with L6, above 181 µM; in the assay on Plasmodium falciparum, 0.0019 µM. Further, the result in assay [7] was inactive.
